{
  "source": "ChEMBL document CHEMBL2424614",
  "about": "“A novel p-terphenyl derivative inducing cell-cycle arrest and apoptosis in MDA-MB-435 cells through topoisomerase inhibition” (Eur J Med Chem, 2013)",
  "key": {"MDA-MB-435 [1]": {"test_system": "MDA-MB-435", "experiment": "Induction of human apoptosis in MDA-MB-435 cells assessed as upregulation of Bak protein expression at 0.25 to 1 uM after 12 hrs by Western blotting analysis", "assay_type": "functional, cell-based", "outline": "(§1)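 Treated MDA-MB-435 cells lysed in ice-cold Tris-HCl pH 7.4 buffer with Triton, phosphatase and protease inhibitors. Lysates clarified, boiled in SDS loading buffer, run on 8-12% SDS-PAGE and blotted. Membranes blocked in 5% skim milk, probed with primary antibodies, then peroxidase secondaries with ECL detection. β-actin as loading control.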"}, "MDA-MB-435 [2]": {"test_system": "MDA-MB-435", "experiment": "Induction of apoptosis in human MDA-MB-435 cells assessed as increase in cleaved-caspase 3 expression after 12 to 24 hrs by Western blotting analysis", "assay_type": "functional, cell-based", "outline": "as §1"}, "MDA-MB-435 [3]": {"test_system": "MDA-MB-435", "experiment": "Induction of apoptosis in human MDA-MB-435 cells assessed as viable cells at 2 uM after 24 hrs by annexin-V FITC/propidium iodide staining-based flow cytometry (reference value: 98.62 +/- 0.25%)", "assay_type": "functional", "conditions": "MDA-MB-435, 24 h, read-out: Activity", "outline": "(§2)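 MDA-MB-435 cells treated 24 h, stained with annexin V-FITC/PI per kit instructions, analysed by flow cytometry. Quadrant statistics: lower right taken as apoptotic, upper right as necrotic or post-apoptotic necrotic. Representative of three similar experiments.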"}, "MDA-MB-435 [4]": {"test_system": "MDA-MB-435", "experiment": "Induction of apoptosis in human MDA-MB-435 cells assessed as late apoptotic cells at 2 uM after 24 hrs by annexin-V FITC/propidium iodide staining-based flow cytometry (reference value: 0.34 +/- 0.08%)", "assay_type": "functional", "outline": "as §2"}, "Bos taurus [5]": {"species": "Bos taurus", "experiment": "Induction of calf thymus DNA topoisomerase 1 poisoning activity using pBR322 as substrate assessed as appearance of nicked open circular DNA at 100 uM after 30 mins by Agarose gel electrophoresis", "outline": "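Calf thymus Topo I (1 unit) with 0.5 µg pBR322 in relaxation buffer (10 mM Tris-HCl pH 7.9, 150 mM NaCl, 0.1% BSA, 1 mM spermidine, 5% glycerol), 37 °C for 30 min. Stopped with 10% SDS, digested with proteinase K (50 µg/mL) 20 min, run on ethidium bromide-containing 1% agarose gel, 5 V/cm, 2 h. Nicked open circular and linear DNA positions scored; at least duplicate.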"}, "MDA-MB-435 [6]": {"test_system": "MDA-MB-435", "experiment": "Induction of apoptosis in human MDA-MB-435 cells assessed as viable cells at 1 uM after 24 hrs by annexin-V FITC/propidium iodide staining-based flow cytometry (reference value: 98.62 +/- 0.25%)", "assay_type": "functional", "conditions": "MDA-MB-435, 24 h, read-out: Activity", "outline": "as §2"}, "MDA-MB-435 [7]": {"test_system": "MDA-MB-435", "experiment": "Induction of apoptosis in human MDA-MB-435 cells assessed as dead cells at 2 uM after 24 hrs by annexin-V FITC/propidium iodide staining-based flow cytometry (reference value: 0.61 +/- 0.24%)", "assay_type": "functional"}, "MDA-MB-435 [8]": {"test_system": "MDA-MB-435", "experiment": "Induction of DNA damage in human MDA-MB-435 cells assessed as phosphorylation of H2AX at Ser139 at 0.5 uM after 12 hrs by Western blotting analysis", "assay_type": "functional, cell-based", "outline": "as §1"}, "MDA-MB-435 [9]": {"test_system": "MDA-MB-435", "experiment": "Induction of apoptosis in human MDA-MB-435 cells assessed as chromatin condensation at 0.25 to 1 uM by DAPI staining-based fluorscence microscopy", "assay_type": "functional, cell-based", "outline": "(§3)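 Treated MDA-MB-435 cells washed in ice-cold PBS, fixed 20 min in 4% paraformaldehyde, stained 30 min at 37 °C with DAPI (50 µg/mL) containing 100 µg/mL RNase A. After PBS washes, examined by fluorescence microscopy (excitation 340 nm, emission 488 nm).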"}, "MDA-MB-435 [10]": {"test_system": "MDA-MB-435", "experiment": "Induction of apoptosis in human MDA-MB-435 cells assessed as dead cells at 0.5 uM after 24 hrs by annexin-V FITC/propidium iodide staining-based flow cytometry (reference value: 0.61 +/- 0.24%)", "assay_type": "functional"}, "MDA-MB-435 [11]": {"test_system": "MDA-MB-435", "experiment": "Cell cycle arrest in human MDA-MB-435 cells assessed as increase in cyclin B1 expression at 0.25 to 1 uM after 12 to 24 hrs by Western blotting analysis", "assay_type": "functional, cell-based", "outline": "as §1"}, "Calf thymus DNA": {"test_system": "Calf thymus DNA", "experiment": "Induction of DNA intercalation activity of calf thymus DNA topoisomerase 1 assessed as unwinding of pBR322 DNA up to 100 uM after 30 mins by Agarose gel electrophoresis", "assay_type": "nucleic-acid assay", "conditions": "Bos taurus", "outline": "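Relaxed pBR322 made by treating supercoiled plasmid with excess Topo I (10 units), then proteinase K digestion at 37 °C, phenol-chloroform extraction and ethanol precipitation. Incubated with compound 30 min at 37 °C, run on 1% agarose gel at 5 V/cm for 2 h in TAE, stained with 0.5 µg/mL ethidium bromide, viewed under UV.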"}, "MDA-MB-435 [12]": {"test_system": "MDA-MB-435", "experiment": "Cell cycle arrest in human MDA-MB-435 cells assessed as increase in CDC2 expression at 0.25 to 1 uM after 12 to 24 hrs by Western blotting analysis", "assay_type": "functional, cell-based", "outline": "as §1"}, "MDA-MB-435 [13]": {"test_system": "MDA-MB-435", "experiment": "Induction of apoptosis in human MDA-MB-435 cells assessed as PARP cleavage after 12 to 24 hrs by Western blotting analysis", "assay_type": "functional, cell-based", "outline": "as §1"}, "MDA-MB-435 [14]": {"test_system": "MDA-MB-435", "experiment": "Cell cycle arrest in human MDA-MB-435 cells assessed as accumulation at sub-G1 phase at 0.5 uM after 24 hrs by propidium iodide staining-based flow cytometry (reference value: 0.79%)", "assay_type": "functional"}, "MDA-MB-435 [15]": {"test_system": "MDA-MB-435", "experiment": "Induction of apoptosis in human MDA-MB-435 cells assessed as upregulation of Bax protein expression at 0.25 to 1 uM after 12 hrs by Western blotting analysis", "assay_type": "functional, cell-based", "outline": "as §1"}, "[16]": {"molecular_target": "DNA topoisomerase 2-alpha (Homo sapiens) (UniProt P11388)", "sequence (P11388 whole entry)": "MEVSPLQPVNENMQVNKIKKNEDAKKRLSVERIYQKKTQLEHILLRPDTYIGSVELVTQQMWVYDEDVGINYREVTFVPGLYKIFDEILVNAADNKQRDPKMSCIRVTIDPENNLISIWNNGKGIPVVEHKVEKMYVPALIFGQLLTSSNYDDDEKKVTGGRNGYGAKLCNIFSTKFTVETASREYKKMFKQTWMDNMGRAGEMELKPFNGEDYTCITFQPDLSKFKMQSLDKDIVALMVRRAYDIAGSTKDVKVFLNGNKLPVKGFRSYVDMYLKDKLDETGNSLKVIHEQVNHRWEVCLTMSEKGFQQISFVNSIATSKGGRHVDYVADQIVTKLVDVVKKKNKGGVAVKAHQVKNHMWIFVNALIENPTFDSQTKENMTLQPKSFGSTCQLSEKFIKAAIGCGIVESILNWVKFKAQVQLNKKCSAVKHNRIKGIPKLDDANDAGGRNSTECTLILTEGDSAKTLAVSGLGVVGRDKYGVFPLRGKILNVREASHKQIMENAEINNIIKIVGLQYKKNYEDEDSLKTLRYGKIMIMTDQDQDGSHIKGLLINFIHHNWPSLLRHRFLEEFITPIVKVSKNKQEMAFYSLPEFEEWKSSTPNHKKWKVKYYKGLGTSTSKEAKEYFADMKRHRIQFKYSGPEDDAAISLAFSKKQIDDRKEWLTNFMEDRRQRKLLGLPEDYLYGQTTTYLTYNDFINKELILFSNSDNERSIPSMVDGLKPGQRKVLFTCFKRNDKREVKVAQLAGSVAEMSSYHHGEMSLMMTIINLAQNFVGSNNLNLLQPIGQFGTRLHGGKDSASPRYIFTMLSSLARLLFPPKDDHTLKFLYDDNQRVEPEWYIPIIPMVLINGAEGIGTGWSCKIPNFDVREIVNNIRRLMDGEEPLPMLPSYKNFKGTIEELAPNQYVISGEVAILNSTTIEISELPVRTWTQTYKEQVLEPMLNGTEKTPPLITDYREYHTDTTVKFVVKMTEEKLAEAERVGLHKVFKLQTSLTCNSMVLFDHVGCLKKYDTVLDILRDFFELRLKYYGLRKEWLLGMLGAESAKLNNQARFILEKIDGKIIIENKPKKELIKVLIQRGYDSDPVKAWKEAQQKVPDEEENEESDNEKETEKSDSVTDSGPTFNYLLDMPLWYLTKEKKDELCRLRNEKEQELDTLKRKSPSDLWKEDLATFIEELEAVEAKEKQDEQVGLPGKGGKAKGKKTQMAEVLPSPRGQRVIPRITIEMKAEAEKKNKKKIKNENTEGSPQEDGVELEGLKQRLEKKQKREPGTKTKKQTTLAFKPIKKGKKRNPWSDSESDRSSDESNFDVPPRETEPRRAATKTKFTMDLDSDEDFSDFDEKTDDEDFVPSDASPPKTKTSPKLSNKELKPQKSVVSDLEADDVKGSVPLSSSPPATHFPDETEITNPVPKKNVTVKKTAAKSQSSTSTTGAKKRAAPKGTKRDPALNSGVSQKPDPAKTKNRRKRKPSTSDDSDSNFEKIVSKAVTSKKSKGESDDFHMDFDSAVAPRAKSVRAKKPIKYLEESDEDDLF", "experiment": "Induction of recombinant human DNA topoisomerase 2-alpha poisoning activity using pBR322 as substrate assessed as appearance of linear DNA at 100 uM after 30 mins by Agarose gel electrophoresis", "outline": "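Same format as the Topo IIα inhibition assay: 0.5 µg supercoiled pBR322 with 1 unit recombinant human Topo IIα. Incubated 37 °C for 30 min, stopped with 10% SDS, then proteinase K (50 µg/mL) for 20 min. Run on 1% agarose gel containing ethidium bromide, 5 V/cm, 2 h, TAE. Linear and nicked open circular DNA positions scored. At least duplicate.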"}, "MDA-MB-435 [17]": {"test_system": "MDA-MB-435", "experiment": "Induction of apoptosis in human MDA-MB-435 cells assessed as nuclear fragmentation at 0.25 to 1 uM by DAPI staining-based fluorscence microscopy", "assay_type": "functional, cell-based", "outline": "as §3"}, "Bos taurus [18]": {"species": "Bos taurus", "experiment": "Inhibition of calf thymus DNA topoisomerase 1-mediated relaxation of supercoiled pBR322 DNA at 100 uM after 30 mins by Agarose gel electrophoresis", "outline": "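Relaxation assay with 0.5 µg supercoiled pBR322 and 1 unit calf thymus Topo I, 20 µL. Buffer: 10 mM Tris–HCl pH 7.9, 150 mM NaCl, 0.1% BSA, 1 mM spermidine, 5% glycerol. Incubated 37 °C for 30 min; stopped with sarcosyl stop solution. 1% agarose gel, 5 V/cm, 2 h, TAE; ethidium bromide stain (0.5 µg/mL), UV. DMSO stocks. At least duplicate.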"}, "MDA-MB-435 [19]": {"test_system": "MDA-MB-435", "experiment": "Induction of apoptosis in human MDA-MB-435 cells assessed as dead cells at 1 uM after 24 hrs by annexin-V FITC/propidium iodide staining-based flow cytometry (reference value: 0.61 +/- 0.24%)", "assay_type": "functional"}, "MDA-MB-435 [20]": {"test_system": "MDA-MB-435", "experiment": "Cell cycle arrest in human MDA-MB-435 cells assessed as accumulation at sub-G1 phase at 0.25 to 1 uM by propidium iodide staining-based flow cytometry", "assay_type": "functional", "conditions": "TDE = time-dependent effect, in the assay text read “G2/M phase” for “sub-G1 phase”", "outline": "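PI-stained DNA content of treated MDA-MB-435 cells read by flow cytometry. Sub-G1 population taken as apoptotic cellular fragments; three independent experiments.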"}},
  "note": "Active and inactive are the calls of the source. No cut-off for these calls is given here.",
  "data": [
    {"molecule": "Oc1ccc(-c2ccc(-c3ccc(O)c(O)c3)cc2)cc1", "values": [
      {"measurement": "Activity", "setting": "MDA-MB-435 [1]", "value": "Active"},
      {"measurement": "Activity", "setting": "MDA-MB-435 [2]", "value": "Dose-dependent effect"},
      {"measurement": "viability at 2 µM", "setting": "MDA-MB-435 [3]", "value": 71.8, "unit": "%"},
      {"measurement": "Activity", "setting": "MDA-MB-435 [4]", "value": 14.35, "unit": "%"},
      {"measurement": "Activity", "setting": "Bos taurus [5]", "value": "inactive"},
      {"measurement": "viability at 1 µM", "setting": "MDA-MB-435 [6]", "value": 76.3, "unit": "%"},
      {"measurement": "Activity", "setting": "MDA-MB-435 [7]", "value": 1.7, "unit": "%"},
      {"measurement": "Activity", "setting": "MDA-MB-435 [8]", "value": "inactive"},
      {"measurement": "Activity", "setting": "MDA-MB-435 [9]", "value": "Active"},
      {"measurement": "Activity", "setting": "MDA-MB-435 [10]", "value": 1.27, "unit": "%"},
      {"measurement": "Activity", "setting": "MDA-MB-435 [11]", "value": "Active"},
      {"measurement": "Activity", "setting": "Calf thymus DNA", "value": "inactive"},
      {"measurement": "Activity", "setting": "MDA-MB-435 [12]", "value": "Active"},
      {"measurement": "Activity", "setting": "MDA-MB-435 [13]", "value": "Dose-dependent effect"},
      {"measurement": "Activity", "setting": "MDA-MB-435 [14]", "value": 4.53, "unit": "%"},
      {"measurement": "Activity", "setting": "MDA-MB-435 [15]", "value": "Active"},
      {"measurement": "Activity", "setting": "[16]", "value": "inactive"},
      {"measurement": "Activity", "setting": "MDA-MB-435 [17]", "value": "Active"},
      {"measurement": "inhibition", "setting": "Bos taurus [18]", "value": "Active"},
      {"measurement": "Activity", "setting": "MDA-MB-435 [19]", "value": 1.03, "unit": "%"},
      {"measurement": "Activity", "setting": "MDA-MB-435 [20]", "value": "tde"}
    ]}
  ]
}
